This is an account of results in ChEMBL document CHEMBL1132793, “Chiral synthesis and pharmacological evaluation of NPS 1407: a potent, stereoselective NMDA receptor antagonist” (Bioorg Med Chem Lett, 2000).

For orientation: ED50 means the dose that gives a 50% effect, or the effect in half of the subjects. What is called IC50 is the concentration that gives 50% inhibition. The term TD50 denotes the dose at which the toxic effect under study appears in half of the subjects. High values mean harm only at a large dose, low ones harm at a small dose.

Data set [1] relates to Mus musculus. The data set can be described thus: Relative anticonvulsant potency in frings mice by peroral administration expressed as effective dose. The data set is classed as functional. The following applies: po.
Data set [2] concerns Mus musculus. The data set can be described thus: Relative anticonvulsant potency in frings mice by intraperitoneal administration expressed as effective dose. The data set is classed as functional. The following applies: ip. The method, boiled down:
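Frings audiogenic seizure-susceptible mice of both sexes (18–25 g), in groups of eight, given varying ip doses. At the time of peak effect, each mouse was exposed to a 110 dB (11 kHz) sound for 20 s and observed for 25 s. Absence of hindlimb tonic extension counted as protection. ED50 by probit analysis.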

Data set [3] concerns the target Glutamate NMDA receptor. The data set can be described thus: The compound was tested in vitro for the displacement of the radioligand (+)-[3H]-MK-801 from synaptic plasma membranes from rat cortex against N-methyl-D-aspartate glutamate receptor. The data set is classed as cell-free.
The subject of data set [4] is Mus musculus. The data set can be described thus: Lethality in mice following 60 mg/kg/day ip dose; 8/8. The data set is classed as ADME, organism-based. Further details: route intraperitoneal. Particulars: in vivo.
In data set [5] the test system is Mus musculus. The data set can be described thus: Lethality in mice following 30 mg/kg/day ip dose; 4/7. The data set is classed as ADME, organism-based. Details: route intraperitoneal. The following applies: in vivo.
Data set [6] can be described thus: Relative anticonvulsant potency in frings mice by peroral administration expressed as toxic dose. The format is ADME, organism-based. Particulars: mouse, in vivo, po.
The target in data set [7] is Glutamate NMDA receptor. The data set can be described thus: The compound was tested in vitro for the inhibition of N-methyl-D-aspartate glutamate receptor in rat cerebellar granule cells (RCGCs). In short, it runs like this:
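Cultured rat cerebellar granule cells; cytosolic calcium rise stimulated by NMDA (50 µM) plus glycine (1 µM). Multiple cumulative concentration–response curves with at least five concentrations per test substance; IC50 by logit analysis.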

For the molecule `NCCC(c1cccc(F)c1)c1cccc(F)c1`, the ED50 worked out at 9.7 mg/kg in the data set with Mus musculus [1] and 2.1 mg/kg with Mus musculus [2].

Turning to `CC(N)CC(c1cccc(F)c1)c1cccc(F)c1` (configuration not stated), the median effective dose (ED50) in the data set on Mus musculus [1] came to 5.1 mg/kg; with Mus musculus [2], 4.9 mg/kg. In addition, the IC50 turned out to be 1040 nM on Glutamate NMDA receptor [3] and 145 nM at Glutamate NMDA receptor [7]. Further, the Lethality result in the data set with Mus musculus [4] and in the data set on Mus musculus [5] was “Lethal” each time. In data set [6], the TD50 is 18.3 mg/kg.

Take `C[C@H](N)CC(c1cccc(F)c1)c1cccc(F)c1`: the ED50 with Mus musculus [1] came out at 7.3 mg/kg; in the data set on Mus musculus [2] it was 2.7 mg/kg. Moreover, the IC50 at Glutamate NMDA receptor [3] came to 762 nM; at Glutamate NMDA receptor [7], 89 nM. Further, in data set [6], the TD50 is 18.6 mg/kg.

As to `C[C@@H](N)CC(c1cccc(F)c1)c1cccc(F)c1`, the IC50 on Glutamate NMDA receptor [3] came to 4500 nM; against Glutamate NMDA receptor [7], 1110 nM. In the data set on Mus musculus [2], this molecule yielded an ED50 of 9.1 mg/kg.
